From ChEMBL document CHEMBL4411275, “Design, synthesis and biological evaluation of quinoline-indole derivatives as anti-tubulin agents targeting the colchicine binding site” (Eur J Med Chem, 2019)

What was measured:
[1] = tested on: HepG2; test: Antiproliferative activity against human HepG2 cells after 72 hrs by MTT assay; type: functional, cell-based; settings: HepG2, 72 h
How it was run: (§1)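 Cells preincubated 24 h at 37 °C, 5% CO₂. Compounds added at several concentrations in medium with 0.1% DMSO for 72 h. MTT (5 mg/mL in PBS) then added for 4 h, and optical density read at 490 nm. IC50 taken from dose-response curves; mean ± SD of at least three independent experiments.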

[2] = tested on: KB; test: Antiproliferative activity against human KB cells after 72 hrs by MTT assay; type: functional, cell-based; how it was run: as §1
[3] = tested on: L02; test: Antiproliferative activity against human LO2 cells after 72 hrs by MTT assay; type: cell-based; settings: L02, 72 h; how it was run: as §1
[4] = tested on: A549; test: Antiproliferative activity against human A549 cells after 72 hrs by MTT assay; type: functional, cell-based; settings: A549, 72 h; how it was run: as §1
[5] = Antiproliferative activity against human taxol-resistant HCT8/T cells after 72 hrs by MTT assay; type: functional; settings: HCT-8, 72 h; how it was run: as §1
[6] = tested on: K562/VCR; test: Antiproliferative activity against human VCR-resistant K562/VCR cells after 72 hrs by MTT assay; type: functional, cell-based; how it was run: as §1
[7] = Drug resistance index, ratio of IC50 for VCR-resistant human K562/VCR cells to IC50 for human K562 cells; type: functional
[8] = Antiproliferative activity against human ADR-resistant Bel7402/ADR cells after 72 hrs by MTT assay; type: functional; settings: Bel-7402, 72 h; how it was run: as §1
[9] = target: Tubulin (Sus scrofa, UniProt P02554+P02550); test: Inhibition of porcine brain tubulin polymerization preincubated for 30 mins and measured every 2 mins for 60 mins by spectrophotometric analysis
[10] = target: T1, Tubulin (Sus scrofa) (UniProt P02554+P02550); test: Inhibition of [3H]-colchicine binding to biotinylated porcine tubulin at 1 uM after 2 hrs by SPA relative to control; type: protein assay
How it was run: (§2)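 Scintillation proximity assay: 0.08 μM [3H]colchicine incubated with biotinylated porcine tubulin (0.5 μg) and test compound for 2 h at 37 °C in 80 mM PIPES pH 6.8, 1 mM EGTA, 10% glycerol, 1 mM MgCl2, 1 mM GTP. Streptavidin SPA beads then added, and bound radioactivity counted by scintillation counter.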

[11] = target: T1, Tubulin (Sus scrofa); test: Inhibition of [3H]-colchicine binding to biotinylated porcine tubulin at 5 uM after 2 hrs by SPA relative to control; type: protein assay; how it was run: as §2
[12] = tested on: K562; test: Cell cycle arrest in human K562 cells assessed as accumulation of cells at G1 phase at 1 nM after 48 hrs by propidium iodide staining-based flow cytometric analysis (reference value: 69.57%); type: functional
[13] = tested on: K562; test: Cell cycle arrest in human K562 cells assessed as accumulation of cells at S phase at 1 nM after 48 hrs by propidium iodide staining-based flow cytometric analysis (reference value: 19.93%); type: functional
[14] = tested on: K562; test: Cell cycle arrest in human K562 cells assessed as accumulation of cells at G2 phase at 1 nM after 48 hrs by propidium iodide staining-based flow cytometric analysis (reference value: 10.51%); type: functional
[15] = tested on: K562; test: Cell cycle arrest in human K562 cells assessed as accumulation of cells at G1 phase at 2 nM after 48 hrs by propidium iodide staining-based flow cytometric analysis (reference value: 69.57%); type: functional
[16] = tested on: K562; test: Cell cycle arrest in human K562 cells assessed as accumulation of cells at G2 phase at 2 nM after 48 hrs by propidium iodide staining-based flow cytometric analysis (reference value: 10.51%); type: functional
[17] = tested on: K562; test: Cell cycle arrest in human K562 cells assessed as accumulation of cells at G1 phase at 4 nM after 48 hrs by propidium iodide staining-based flow cytometric analysis (reference value: 69.57%); type: functional
[18] = tested on: K562; test: Cell cycle arrest in human K562 cells assessed as accumulation of cells at S phase at 4 nM after 48 hrs by propidium iodide staining-based flow cytometric analysis (reference value: 19.93%); type: functional
[19] = tested on: K562; test: Cell cycle arrest in human K562 cells assessed as accumulation of cells at G2 phase at 4 nM after 48 hrs by propidium iodide staining-based flow cytometric analysis (reference value: 10.51%); type: functional
[20] = tested on: HUVEC; test: Anti-vascular activity in HUVEC assessed as inhibition of tube formation after 6 hrs by inverted microscopic analysis; type: functional, cell-based; settings: Homo sapiens
How it was run: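 Matrigel thawed overnight at 4 °C and polymerised at 37 °C for 30 min. HUVECs in DMEM seeded at 50,000 cells/well, then exposed to 1, 2 or 4 nM compound or vehicle for 6 h at 37 °C. Capillary-like tubes photographed under an inverted microscope.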

[21] = tested on: HUVEC; test: Antiproliferative activity against HUVEC at 2 to 4 nM after 6 hrs; type: cell-based; settings: human, 0.004 µM
[22] = Toxicity in ICR mouse xenografted with […] cells assessed as body weight loss at 20 mg/kg/day, iv for 21 days; type: organism-based; settings: in vivo, 504 h
How it was run: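 H22 cells (1×10^6) implanted s.c. in right flank of male ICR mice (five weeks old), eight per group. Body weight recorded every 2 days during treatment.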

[23] = tested on: H22 (Mus musculus); test: Antiproliferative activity against mouse H22 cells after 72 hrs by MTT assay; settings: H22, 72 h
[24] = tested on: K562; test: Induction of apoptosis in human K562 cells at 2 nM after 48 hrs by Annexin-V/propidium iodide staining-based flow cytometric analysis (reference value: 5.96%)
[25] = tested on: K562; test: Induction of apoptosis in human K562 cells at 4 nM after 48 hrs by Annexin-V/propidium iodide staining-based flow cytometric analysis (reference value: 5.96%)
[26] = tested on: H22 (Mus musculus); test: Antitumor activity against mouse H22 cells xenografted in ICR mouse assessed as reduction in tumor weight at 10 mg/kg/day, iv for 21 days relative to control; parameters: scale not given: the % may be the effect or the level left
[27] = tested on: K562; test: Induction of mitochondrial membrane potential loss in human K562 cells assessed as intact mitochondrial membrane at 1 nM after 48 hrs by JC-1 dye-based flow cytometric analysis (RVB = 93.17%)
[28] = tested on: K562; test: Induction of mitochondrial membrane potential loss in human K562 cells assessed as intact mitochondrial membrane at 2 nM after 48 hrs by JC-1 dye-based flow cytometric analysis (RVB = 93.17%)
[29] = tested on: K562; test: Induction of mitochondrial membrane potential loss in human K562 cells assessed as collapsed mitochondrial membrane at 1 nM after 48 hrs by JC-1 dye-based flow cytometric analysis (RVB = 6.17%)
[30] = tested on: K562; test: Induction of mitochondrial membrane potential loss in human K562 cells assessed as collapsed mitochondrial membrane at 2 nM after 48 hrs by JC-1 dye-based flow cytometric analysis (RVB = 6.17%)
[31] = tested on: K562; test: Induction of mitochondrial membrane potential loss in human K562 cells assessed as collapsed mitochondrial membrane at 4 nM after 48 hrs by JC-1 dye-based flow cytometric analysis (RVB = 6.17%)

T1 sequence (P02550 whole entry, looked up): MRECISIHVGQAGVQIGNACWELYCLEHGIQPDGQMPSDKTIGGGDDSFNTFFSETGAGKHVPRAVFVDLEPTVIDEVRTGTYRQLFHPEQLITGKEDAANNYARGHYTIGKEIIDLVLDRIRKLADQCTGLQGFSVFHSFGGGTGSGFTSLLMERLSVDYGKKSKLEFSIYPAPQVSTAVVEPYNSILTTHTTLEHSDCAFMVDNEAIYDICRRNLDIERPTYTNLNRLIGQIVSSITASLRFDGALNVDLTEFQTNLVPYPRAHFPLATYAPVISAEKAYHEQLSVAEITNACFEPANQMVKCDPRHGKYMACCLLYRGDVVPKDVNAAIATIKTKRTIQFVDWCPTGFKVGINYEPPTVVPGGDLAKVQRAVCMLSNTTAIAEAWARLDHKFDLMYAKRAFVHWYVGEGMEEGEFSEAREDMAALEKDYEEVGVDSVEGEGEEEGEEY
T1 sequence (P02554 whole entry, looked up): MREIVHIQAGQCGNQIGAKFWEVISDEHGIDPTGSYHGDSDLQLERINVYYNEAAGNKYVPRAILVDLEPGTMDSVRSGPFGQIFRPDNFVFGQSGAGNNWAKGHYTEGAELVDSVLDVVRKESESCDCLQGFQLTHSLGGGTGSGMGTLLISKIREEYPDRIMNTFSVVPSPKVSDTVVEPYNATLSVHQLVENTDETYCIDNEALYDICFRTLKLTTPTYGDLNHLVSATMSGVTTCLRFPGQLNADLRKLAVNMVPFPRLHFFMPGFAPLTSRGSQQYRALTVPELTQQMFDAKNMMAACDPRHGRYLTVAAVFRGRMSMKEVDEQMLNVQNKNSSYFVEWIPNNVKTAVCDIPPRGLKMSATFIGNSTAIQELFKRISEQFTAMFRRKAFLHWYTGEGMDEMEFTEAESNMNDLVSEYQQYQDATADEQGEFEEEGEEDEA

## C=C(c1ccc2c(ccn2CO)c1)c1cc(C)nc2ccccc12
[1]
  IC50: 6 nM
[2]
  IC50: 5 nM
[3]
  IC50: 48 nM
[4]
  IC50: 9 nM
[5]
  IC50: 88 nM
[6]
  IC50: 31 nM
[7]
  Ratio IC50: 15.5
[8]
  IC50: 61 nM
[9]
  IC50: 2.09 µM
[10]
  inhibition: 79.4%
[11]
  inhibition: 90.5%
[12]
  Activity: 60.18%
[13]
  Activity: 27.38%
[14]
  Activity: 12.44%
[15]
  Activity: 50.63%
[16]
  Activity: 16.16%
[17]
  Activity: 45.79%
[18]
  Activity: 31%
[19]
  Activity: 23.21%
[20]
  Activity: Dose-dependent effect
[21]
  Activity: Non-Toxic
[22]
  Activity: Non-Toxic
[23]
  IC50: 6 nM
[24]
  Activity: 54.9%
[25]
  Activity: 72.8%
[26]
  Activity: 48.8%
[27]
  Activity: 70.66%
[28]
  Activity: 45.4%
[29]
  Activity: 28.99%
[30]
  Activity: 45.1%
[31]
  Activity: 73.55%
